Assay results published in ChEMBL document CHEMBL5120853, “Tolypocladamide H and the Proposed Tolypocladamide NRPS in Tolypocladium Species” (J Nat Prod, 2022).
Where “and” joins values, the source holds several entries; their conditions need not be identical. Equal entries are not always repeated. Square brackets hold non-standard residues; d marks the D form. Peptide text beside a SMILES is read from it. * marks the point of attachment. Bmt = C/C=C/C[C@@H](C)[C@@H](O)[C@H](N)C(=O)O; Decanoyl = CCCCCCCCCC(=O)*; Leu(ol) = CC(C)C[C@H](N)CO; Aib = CC(C)(N)C(=O)O

Assays:
Enterococcus faecium = assay: Antibacterial activity against Enterococcus faecium ATCC BAA-2317 assessed as inhibition of bacterial growth; format: functional
Method in brief: (§1)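 Strains grown in ATCC-recommended media in culture tubes at 37 °C with shaking at 225 rpm for 3–8 h, back-diluted to about 10^6 cfu/mL, and incubated in triplicate in 384-well plates with a dilution series of test agent. DMSO vehicle served as negative control; linezolid (E. faecium) and ampicillin (S. aureus) were positive controls. MIC recorded.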

Staphylococcus aureus = assay: Antibacterial activity against Staphylococcus aureus ATCC 25923 assessed as inhibition of bacterial growth; format: functional; method in brief: as §1
HeLa = assay: Cytotoxicity against human HeLa cells assessed as reduction in cell viability incubated for 72 hrs by CellTiter-Glo luminescent cell viability assay; format: functional, cell-based
Method in brief: (§2)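 HUVECs (primary, limited passages) were kept in medium 200PRF with low serum growth supplement. HeLa and MCF-7 were kept in MEM with Earle's salts, L-glutamine, 10% FBS and 1% pen/strep. Cells were seeded at 5000 (HUVEC), 2000 (HeLa) or 3000 (MCF-7) per well and treated after 18 h for 72 h (final DMSO ≤0.1%). Viability read by ATP luminescence, vehicle = 100%; EC50 derived.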

MCF7 = assay: Cytotoxicity against human MCF7 cells assessed as reduction in cell viability incubated for 72 hrs by CellTiter-Glo luminescent cell viability assay; format: functional, cell-based; conditions: MCF7, 72 h; method in brief: as §2
[1] = Cytotoxicity against HUVEC assessed as reduction in cell viability incubated for 72 hrs by CellTiter-Glo luminescent cell viability assay; format: toxicity, cell-based; conditions: human, HUVEC cells; method in brief: as §2

| Structure (SMILES) | MIC (Enterococcus faecium) | MIC (Staphylococcus aureus) | EC50 (HeLa) [µM] | EC50 (MCF7) [µM] | EC50 at 72 h [1] [µM] |
| --- | --- | --- | --- | --- | --- |
| C/C=C/C[C@@H](C)[C@@H](O)[C@H](NC(=O)[C@@H]1CCCN1C(=O)C(C)(C)NC(=O)CCCCCCCCC)C(=O)NC(C)(C)C(=O)N[C@@H](CCC(N)=O)C(=O)N[C@@H](CCC(N)=O)C(=O)NC(C)(C)C(=O)NC(C)(C)C(=O)N[C@@H](CCC(N)=O)C(=O)N[C@H](C(=O)N[C@H](CO)CC(C)C)C(C)C (Decanoyl-[Aib]P[Bmt][Aib]QQ[Aib][Aib]QV[Leu(ol)]) | 22 µg/mL and 16 µM | 11 µg/mL and 8 µM | 30 | 107 | 8 |
| CC(=O)NC[C@H]1CN(c2ccc(N3CCOCC3)c(F)c2)C(=O)O1 [LINEZOLID] | 30 µg/mL and 89 µM |  |  |  |  |
